We go through 13 molecules from ChEMBL document CHEMBL1122423, “N-arylhydroxamic acid N,O-acyltransferase. Positional requirements for the substrate hydroxyl group” (J Med Chem, 1983).

The species named for experiment [1] is Cricetulus griseus. Briefly: Inhibition of AHAT-catalyzed transacylation of 4-aminoazobenzene. Put shortly: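 Partially purified hamster hepatic AHAT (2.5–3.75 mg protein) was preincubated 5 min with inhibitor (2.5 μmol in EtOH; 1 mM) before adding acyl-donor substrate (2.5 μmol) and 4-aminoazobenzene (0.375 μmol). The 2.5 mL mix held pyrophosphate pH 7, DTT and 1.15% KCl, at 37 °C in air. Stopped with TCA/EtOH; supernatant read spectrophotometrically (Booth). Percent inhibition vs control; three experiments in triplicate.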

The species named for experiment [2] is Cricetulus griseus. Briefly: Percent inhibition against AHAT when compound 10 is used as substrate at 1 mM concentration. Summed up: (§1)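 Partially purified hamster hepatic AHAT; 1 mM inhibitor (final) in ethanol was preincubated with enzyme for 5 min, then acyl donor (2.5 μmol) and 4-aminoazobenzene (0.375 μmol) were added. Mix: pyrophosphate buffer pH 7, DTT, KCl, 2.5 mL, 37 °C in air, read after 10 min. TCA-ethanol stop; spectrophotometric read-out of transacetylation. % inhibition vs control; three experiments in triplicate.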

Experiment [3] is filed under the species Cricetulus griseus. Briefly: Percent inhibition against AHAT when compound 8 is used as substrate at 1 mM concentration. Put shortly: as §1

As for `CC(=O)N(O)c1ccc(/C=C/c2ccccc2)cc1`, the Transacetylation rate in experiment [1] turned out to be 9.73 nmol/min/mg.

As to `NC(=O)CI`, the inhibition in experiment [2] and in experiment [3] was 99% each time.

Take `CC(=O)N(O)c1ccc(-c2ccccc2)cc1`: the Transacetylation rate in experiment [1] was 13.3 nmol/min/mg.

Take `CC(=O)Nc1cc2c(cc1O)-c1ccccc1C2`: the Transacetylation rate in experiment [1] came to 0.05 nmol/min/mg.

`O=C(CO)Nc1ccc(/C=C/c2ccccc2)cc1`: the Transacetylation rate in experiment [1] amounted to 0.18 nmol/min/mg.

`CC(=O)Nc1ccc(-c2ccccc2)cc1`: in experiment [1], the Transacetylation rate turned out to be 0.27 nmol/min/mg.

Turning to `O=C(CO)Nc1ccc(-c2ccccc2)cc1`, the Transacetylation rate in experiment [1] worked out at 0.03 nmol/min/mg.

In experiment [1], `O=C(CO)Nc1ccc2c(c1)Cc1ccccc1-2` displayed a Transacetylation rate of 0.02 nmol/min/mg.

In experiment [1], `CC(=O)Nc1ccc(-c2ccccc2)cc1O` yielded a Transacetylation rate of 0.69 nmol/min/mg.

Take `CC(=O)N(O)c1ccc2c(c1)Cc1ccccc1-2`: in experiment [1], the Transacetylation rate was 19.3 nmol/min/mg.

For `CCN1C(=O)C=CC1=O`, the inhibition (usually the share of the control response that was lost under treatment) in experiment [2] is 86%; in experiment [3], 77%.

For the molecule p-Chloromercuribenzenesulfonate, the inhibition was 96% in experiment [2] and 92% in experiment [3].

In experiment [1], `CC(=O)Nc1ccc2c(c1O)Cc1ccccc1-2` displayed a Transacetylation rate of 0.11 nmol/min/mg.
